Experimental data taken from ChEMBL document CHEMBL3758168, “Hybrid triazoles: Design and synthesis as potential dual inhibitor of growth and efflux inhibition in tuberculosis” (Eur J Med Chem, 2016).
Converted amounts (≈) assume the structure as drawn.

How the values were obtained:
[1] = tested on: Mycobacterium tuberculosis; assay: Antibacterial activity against Mycobacterium tuberculosis H37Rv ATCC 27294T assessed as ofloxacin MIC at 0.5 ug/ml after 7 days by microdilution checkerboard assay; assay type: functional; conditions: 168 h
Summary of the method: (§1)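 Two-dimensional checkerboard in H37Rv at 10^5 CFU/ml in MB7H9/OADC. Partner drug (amikacin, EtBr, isoniazid, ofloxacin or rifampin) two-fold serially diluted across columns 3-11. Test compound two-fold serially diluted down rows 2-6. Plates incubated 7 days at 37 °C, then MTT added overnight. […] Run in triplicate.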

[2] = tested on: Mycobacterium tuberculosis; assay: Antibacterial activity against Mycobacterium tuberculosis H37Rv ATCC 27294T assessed as rifampin MIC at 0.25 ug/ml after 7 days by microdilution checkerboard assay; assay type: functional; conditions: 168 h; summary of the method: as §1
[3] = tested on: Mycobacterium tuberculosis; assay: Antibacterial activity against Mycobacterium tuberculosis H37Rv ATCC 27294T assessed as isoniazid MIC at 1 ug/ml after 7 days by microdilution checkerboard assay; assay type: functional; conditions: 168 h; summary of the method: as §1
[4] = tested on: Mycobacterium tuberculosis; assay: Antibacterial activity against Mycobacterium tuberculosis H37Rv ATCC 27294T assessed as isoniazid MIC at 0.25 ug/ml after 7 days by microdilution checkerboard assay; assay type: functional; conditions: 168 h; summary of the method: as §1
[5] = tested on: Mycobacterium tuberculosis; assay: Antibacterial activity against Mycobacterium tuberculosis H37Rv ATCC 27294T assessed as isoniazid MIC at 16 ug/ml after 7 days by microdilution checkerboard assay; assay type: functional; conditions: 168 h; summary of the method: as §1
[6] = tested on: Mycobacterium tuberculosis; assay: Antibacterial activity against Mycobacterium tuberculosis H37Rv ATCC 27294T assessed as rifampin MIC at 1 ug/ml after 7 days by microdilution checkerboard assay; assay type: functional; conditions: 168 h
Summary of the method: (§2)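 M. tuberculosis H37Rv grown in MB7H9 + 10% OADC at 37 °C to OD600 0.8; plates inoculated at 10^5 CFU/ml. Rifampicin two-fold serially diluted across columns, test compound two-fold diluted down rows (two-dimensional checkerboard). Sealed, 37 °C for seven days, then MTT added and incubated overnight. MIC read as no colour change. Triplicate.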

[7] = tested on: Mycobacterium tuberculosis; assay: Antibacterial activity against Mycobacterium tuberculosis H37Rv ATCC 27294T assessed as ethidium bromide MIC at 0.5 ug/ml after 7 days by microdilution checkerboard assay; assay type: functional; conditions: 168 h; summary of the method: as §1
[8] = tested on: Mycobacterium tuberculosis; assay: Antibacterial activity against Mycobacterium tuberculosis H37Rv ATCC 27294T assessed as rifampin MIC at 8 ug/ml after 7 days by microdilution checkerboard assay; assay type: functional; conditions: 168 h; summary of the method: as §2
[9] = tested on: Mycobacterium tuberculosis; assay: Antibacterial activity against Mycobacterium tuberculosis H37Rv ATCC 27294T assessed as ethidium bromide MIC at 1 ug/ml after 7 days by microdilution checkerboard assay; assay type: functional; conditions: 168 h; summary of the method: as §1
[10] = tested on: Mycobacterium tuberculosis; assay: Antibacterial activity against Mycobacterium tuberculosis H37Rv ATCC 27294T assessed as ofloxacin MIC at 8 ug/ml after 7 days by microdilution checkerboard assay; assay type: functional; conditions: 168 h; summary of the method: as §1
[11] = tested on: Mycobacterium tuberculosis; assay: Antibacterial activity against Mycobacterium tuberculosis H37Rv ATCC 27294T assessed as amikacin MIC at 2 ug/ml after 7 days by microdilution checkerboard assay; assay type: functional; conditions: 168 h; summary of the method: as §1
[12] = tested on: Mycobacterium tuberculosis; assay: Antibacterial activity against Mycobacterium tuberculosis H37Rv ATCC 27294T assessed as rifampin MIC at 0.5 ug/ml after 7 days by microdilution checkerboard assay; assay type: functional; conditions: 168 h; summary of the method: as §2
[13] = tested on: Mycolicibacterium smegmatis; assay: Anti-tubercular activity against Mycobacterium smegmatis MC2 155 ATCC 700084 after 3 days by microdilution method; assay type: functional; conditions: MC2 155 ATCC 700084, 72 h
Summary of the method: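 M. smegmatis mc2155 grown in MB7H9 + 10% OADC at 37 °C with shaking to OD600 0.8. Inoculum set to 0.5 McFarland, diluted 1:100, and mixed 1:1 with two-fold serial dilutions in MB7H9. Plates incubated 3 days at 37 °C with growth and sterility controls. MIC taken as the lowest concentration with no visible growth.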

[14] = tested on: Mycobacterium tuberculosis; assay: Antibacterial activity against Mycobacterium tuberculosis H37Rv ATCC 27294T assessed as amikacin MIC at 16 ug/ml after 7 days by microdilution checkerboard assay; assay type: functional; conditions: 168 h; summary of the method: as §1
[15] = tested on: Mycobacterium tuberculosis; assay: Antibacterial activity against Mycobacterium tuberculosis H37Rv ATCC 27294T assessed as ofloxacin MIC at 0.25 ug/ml after 7 days by microdilution checkerboard assay; assay type: functional; conditions: 168 h; summary of the method: as §1
[16] = tested on: Mycobacterium tuberculosis; assay: Antibacterial activity against Mycobacterium tuberculosis H37Rv ATCC 27294T assessed as ofloxacin MIC at 1 ug/ml after 7 days by microdilution checkerboard assay; assay type: functional; conditions: 168 h; summary of the method: as §1
[17] = Cytotoxicity against human MDM assessed as cell viability after 3 days by Alamar blue dye-based fluorocytometric analysis relative to control; conditions: 72 h
[18] = tested on: Mycobacterium tuberculosis; assay: Antibacterial activity against Mycobacterium tuberculosis H37Rv ATCC 27294T assessed as isoniazid MIC at 4 ug/ml after 7 days by microdilution checkerboard; assay type: functional; conditions: 168 h; summary of the method: as §1
[19] = tested on: Mycobacterium tuberculosis; assay: Antibacterial activity against Mycobacterium tuberculosis H37Rv ATCC 27294T assessed as ethidium bromide MIC at 8 ug/ml after 7 days by microdilution checkerboard assay; assay type: functional; conditions: 168 h; summary of the method: as §1
[20] = tested on: Mycobacterium tuberculosis; assay: Antibacterial activity against Mycobacterium tuberculosis H37Rv ATCC 27294T assessed as ethidium bromide MIC at 0.25 ug/ml after 7 days by microdilution checkerboard assay; assay type: functional; conditions: 168 h; summary of the method: as §1
[21] = tested on: Mycobacterium tuberculosis; assay: Antibacterial activity against Mycobacterium tuberculosis H37Rv ATCC 27294T assessed as amikacin MIC at 4 ug/ml after 7 days by microdilution checkerboard assay; assay type: functional; conditions: 168 h; summary of the method: as §1
[22] = tested on: Mycobacterium tuberculosis; assay: Antibacterial activity against Mycobacterium tuberculosis H37Rv ATCC 27294T assessed as amikacin MIC at 8 ug/ml after 7 days by microdilution checkerboard assay; assay type: functional; conditions: 168 h; summary of the method: as §1
[23] = tested on: Mycobacterium tuberculosis; assay: Antibacterial activity against Mycobacterium tuberculosis H37Rv ATCC 27294T assessed as ethidium bromide MIC at 2 ug/ml after 7 days by microdilution checkerboard assay; assay type: functional; conditions: 168 h; summary of the method: as §1
[24] = tested on: Mycobacterium tuberculosis; assay: Antibacterial activity against Mycobacterium tuberculosis H37Rv ATCC 27294T assessed as rifampin MIC at 16 ug/ml after 7 days by microdilution checkerboard assay; assay type: functional; conditions: 168 h; summary of the method: as §2
[25] = tested on: Mycobacterium tuberculosis; assay: Antibacterial activity against Mycobacterium tuberculosis H37Rv ATCC 27294T assessed as ethidium bromide MIC at 16 ug/ml after 7 days by microdilution checkerboard assay; assay type: functional; conditions: 168 h; summary of the method: as §1
[26] = tested on: Mycobacterium tuberculosis; assay: Anti-tubercular activity against Mycobacterium tuberculosis H37Rv ATCC 27294T after 7 days by mircodilution method; assay type: functional; conditions: 168 h
Summary of the method: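 H37Rv grown static in MB7H9 + 10% OADC at 37 °C to OD600 0.8, then diluted to about 10^5 cells/ml. Mixed 1:1 with two-fold serial dilutions in MB7H9/OADC and incubated 7 days at 37 °C. MTT added to final 2.5% and plates incubated overnight. MIC is the lowest concentration with no colour change. Run in triplicate.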

[27] = tested on: Mycobacterium tuberculosis; assay: Antibacterial activity against Mycobacterium tuberculosis H37Rv ATCC 27294T assessed as ethidium bromide MIC at 4 ug/ml after 7 days by microdilution checkerboard assay; assay type: functional; conditions: 168 h; summary of the method: as §1
[28] = tested on: Mycobacterium tuberculosis; assay: Antibacterial activity against Mycobacterium tuberculosis H37Rv ATCC 27294T assessed as ofloxacin MIC at 16 ug/ml after 7 days by microdilution checkerboard assay; assay type: functional; conditions: 168 h; summary of the method: as §1
[29] = tested on: Mycobacterium tuberculosis; assay: Antibacterial activity against Mycobacterium tuberculosis H37Rv ATCC 27294T assessed as amikacin MIC at 0.5 ug/ml after 7 days by microdilution checkerboard assay; assay type: functional; conditions: 168 h; summary of the method: as §1
[30] = tested on: Mycobacterium tuberculosis; assay: Antibacterial activity against Mycobacterium tuberculosis H37Rv ATCC 27294T assessed as ofloxacin MIC at 4 ug/ml after 7 days by microdilution checkerboard assay; assay type: functional; conditions: 168 h; summary of the method: as §1
[31] = tested on: Mycobacterium tuberculosis; assay: Antibacterial activity against Mycobacterium tuberculosis H37Rv ATCC 27294T assessed as amikacin MIC at 1 ug/ml after 7 days by microdilution checkerboard assay; assay type: functional; conditions: 168 h; summary of the method: as §1
[32] = tested on: Mycobacterium tuberculosis; assay: Antibacterial activity against Mycobacterium tuberculosis H37Rv ATCC 27294T assessed as isoniazid MIC at 8 ug/ml after 7 days by microdilution checkerboard assay; assay type: functional; conditions: 168 h; summary of the method: as §1
[33] = tested on: Mycobacterium tuberculosis; assay: Antibacterial activity against Mycobacterium tuberculosis H37Rv ATCC 27294T assessed as ofloxacin MIC at 2 ug/ml after 7 days by microdilution checkerboard assay; assay type: functional; conditions: 168 h; summary of the method: as §1
[34] = tested on: Mycobacterium tuberculosis; assay: Antibacterial activity against Mycobacterium tuberculosis H37Rv ATCC 27294T assessed as rifampin MIC at 4 ug/ml after 7 days by microdilution checkerboard assay; assay type: functional; conditions: 168 h; summary of the method: as §2
[35] = tested on: Mycobacterium tuberculosis; assay: Antibacterial activity against Mycobacterium tuberculosis H37Rv ATCC 27294T assessed as isoniazid MIC at 2 ug/ml after 7 days by microdilution checkerboard assay; assay type: functional; conditions: 168 h; summary of the method: as §1
[36] = tested on: Mycobacterium tuberculosis; assay: Antibacterial activity against Mycobacterium tuberculosis H37Rv ATCC 27294T assessed as rifampin MIC at 2 ug/ml after 7 days by microdilution checkerboard assay; assay type: functional; conditions: 168 h; summary of the method: as §2
[37] = tested on: Mycobacterium tuberculosis; assay: Antibacterial activity against Mycobacterium tuberculosis H37Rv ATCC 27294T assessed as isoniazid MIC at 0.5 ug/ml after 7 days by microdilution checkerboard assay; assay type: functional; conditions: 168 h; summary of the method: as §1
[38] = tested on: Mycobacterium tuberculosis; assay: Antibacterial activity against Mycobacterium tuberculosis H37Rv ATCC 27294T assessed as amikacin MIC at 0.25 ug/ml after 7 days by microdilution checkerboard assay; assay type: functional; conditions: 168 h; summary of the method: as §1

## CCSc1nnc(COc2ccccc2C2=NOC(c3ccc(Cl)cc3Cl)C2)n1NC(C)=O (stereo not drawn)
[1]
  MIC: 1 mg/L
[2]
  MIC: 1 mg/L
[3]
  MIC: 0.1 mg/L
[4]
  MIC: 0.1 mg/L
[5]
  MIC: 0.00156 mg/L
[6]
  MIC: 0.5 mg/L
[7]
  MIC: 12.5 mg/L
[8]
  MIC: 0.0312 mg/L
[9]
  MIC: 12.5 mg/L
[10]
  MIC: 1 mg/L
[11]
  MIC: 1 mg/L
[12]
  MIC: 0.5 mg/L
[13]
  MIC: 2 mg/L (≈ 3.95 µM)
[14]
  MIC: 0.0312 mg/L
[15]
  MIC: 2 mg/L
[16]
  MIC: 1 mg/L
[17]
  IC50: 9.7 mg/L (≈ 19.2 µM)
[18]
  MIC: 0.1 mg/L
[19]
  MIC: 1.56 mg/L
[20]
  MIC: 12.5 mg/L
[21]
  MIC: 1 mg/L
[22]
  MIC: 0.25 mg/L
[23]
  MIC: 12.5 mg/L
[24]
  MIC: 0.0156 mg/L
[25]
  MIC: 0.39 mg/L
[26]
  MIC: 8 mg/L (≈ 15.8 µM)
[27]
  MIC: 6.25 mg/L
[28]
  MIC: 0.0312 mg/L
[29]
  MIC: 1 mg/L
[30]
  MIC: 1 mg/L
[31]
  MIC: 1 mg/L
[32]
  MIC: 0.025 mg/L
[33]
  MIC: 1 mg/L
[34]
  MIC: 0.125 mg/L
[35]
  MIC: 0.1 mg/L
[36]
  MIC: 0.25 mg/L
[37]
  MIC: 0.1 mg/L
[38]
  MIC: 1 mg/L
